Calls of active or inactive are those of the source. No cut-off for these calls is given here. Where only a bound is given, the exact number is not on record here.

The subject of series [1] is K562. The experiment in a line: Antiproliferative activity against human K562 cells at 3 to 6 uM after 2 days by CellTiter-Glo assay. The class given is functional, cell-based. In short, it runs like this: (§1)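 3000 cells/well in 96-well plates, grown overnight, then inhibitor at indicated concentrations for 2 days (48 h). Viability by CellTiter-Glo; mean±s.d., n=3.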

Series [2] in a line: Allosteric inhibition of SHP2 E76A mutant (unknown origin) expressed in Escherichia coli BL21(DE3) using DIFMUP as substrate preincubated for 20 mins followed by substrate addition measured after 20 mins by phosphatase assay. The arrangement: species or system Homo sapiens. In short, it runs like this:
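His-tagged SHP2 constructs expressed in E. coli BL21(DE3) (0.5 mM IPTG, 5 h, 30 °C) and Ni-column purified. 1.5 nM enzyme preincubated 20 min at room temperature with compound in 0.1 M sodium acetate pH 5.0. DIFMUP then added, 20 min further, fluorescence at 358/455 nm. Eight 3-fold dilutions, duplicate wells, IC50 from at least three independent experiments.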

Series [3] has as its target Dual specificity protein phosphatase 6 (Homo sapiens, UniProt Q16828). In words: Inhibition of MKP3 (unknown origin) expressed in Escherichia coli BL21(DE3) using DIFMUP as substrate preincubated for 20 mins followed by substrate addition measured after 20 mins by phosphatase assay. In short, it runs like this:
(§2)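 Phosphatases purified from E. coli and run as for SHP2 E76A: 20 min room-temperature preincubation with compound in 0.1 M sodium acetate pH 5.0, then DIFMUP at each enzyme's Km, 20 min, fluorescence 358/455 nm. Eight 3-fold dilutions in duplicate; IC50 from at least three independent experiments.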

Series [4] addresses T1, Tyrosine-protein phosphatase non-receptor type 11 (Homo sapiens) (UniProt Q06124).
T1 sequence (whole entry): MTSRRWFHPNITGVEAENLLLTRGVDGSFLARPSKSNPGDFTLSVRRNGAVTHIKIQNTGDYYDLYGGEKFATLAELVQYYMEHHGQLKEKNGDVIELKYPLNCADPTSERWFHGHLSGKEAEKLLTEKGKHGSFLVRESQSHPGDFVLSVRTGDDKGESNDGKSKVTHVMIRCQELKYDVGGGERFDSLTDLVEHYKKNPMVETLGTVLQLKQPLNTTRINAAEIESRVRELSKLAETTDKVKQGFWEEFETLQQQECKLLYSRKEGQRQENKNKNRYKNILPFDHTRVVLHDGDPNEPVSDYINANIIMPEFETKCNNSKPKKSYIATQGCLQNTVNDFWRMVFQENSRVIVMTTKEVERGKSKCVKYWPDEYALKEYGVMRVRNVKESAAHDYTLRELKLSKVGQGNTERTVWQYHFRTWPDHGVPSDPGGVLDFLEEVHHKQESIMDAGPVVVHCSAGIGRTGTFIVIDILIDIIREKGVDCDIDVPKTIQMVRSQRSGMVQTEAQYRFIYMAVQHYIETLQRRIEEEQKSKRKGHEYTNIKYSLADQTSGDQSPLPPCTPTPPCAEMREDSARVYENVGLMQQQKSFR
The experiment in a line: Allosteric inhibition of SHP2 in human A549 cells harboring KRAS mutant assessed as upregulation of YAP Y357 phosphorylation at 5 and 10 uM after 2 hrs by Western blot analysis. The class given is cell-based. (In general: In western blotting, separated proteins are transferred to a membrane and probed.)

The species entered for series [5] is Homo sapiens. In words: Allosteric inhibition of SHP2 E76A mutant (unknown origin) assessed as reduction in SHP2-mediated YAP Y357 peptide dephosphorylation. preincubated for 15 mins before YAP pY357 peptide addition and measured after 15 mins post substrate addition. Put shortly:
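Purified SHP2 E76A (1.5 nM) preincubated 15 min with 20 μM inhibitor in 20 mM Tris-HCl pH 7.4, 100 mM NaCl, 1 mM EDTA, 2 mM DTT. 100 μM YAP pY357 peptide added for 15 min. Enzyme removed on 30 kD filters; products dot-blotted and probed with p-YAP(Y357) antibody (1:1000) with ECL detection.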

The target of series [6] is T1, Tyrosine-protein phosphatase non-receptor type 11 (Homo sapiens). In words: Allosteric inhibition of SHP2 in human SF268 cells assessed as downregulation of YAP-mediated CYR61 gene expression ay 10 to 20 uM after 2 hrs by qRT-PCR analysis. The class given is cell-based. In short, it runs like this:
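SF268 cells exposed to DMSO, 10 μM or 20 μM inhibitor for 2 h. RNA extracted, reverse-transcribed, and CTGF, CYR61, ANKRD1 and YAP mRNA quantified by qPCR; mean±s.d., n=3.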
Background: In qPCR the cycle at which signal appears reflects the starting amount.

The species entered for series [7] is Homo sapiens. The experiment in a line: Selectivity ratio of IC50 for SHP1 (unknown origin) expressed in Escherichia coli BL21(DE3) to IC50 for SHP2 E76A mutant (unknown origin) expressed in Escherichia coli BL21(DE3). In short, it runs like this: (§3)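 Ratio of IC50 values from one DIFMUP fluorescence assay (Ex/Em 358/455), room temperature, 0.1 M sodium acetate pH 5.0. His-tagged SHP2 E76A (1.5 nM) or counter-phosphatase purified from E. coli, preincubated 20 min with compound (eight 3-fold dilutions), then DIFMUP added for 20 min. DIFMUP was at Km for each counter-phosphatase. Duplicates; IC50 from at least three independent experiments.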

For series [8], the system named is Mus musculus. The experiment in a line: Toxicity in BALB/c mouse xenografted with human MV4-11 cells assessed as effect on body weight at 10 to 30 mg/kg administered qd via oral gavage measured twice weekly. The class given is organism-based. The note with it: in vivo. In short, it runs like this: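 Female BALB/c nude mice implanted subcutaneously with 5×10^6 MV4;11 cells in 50% matrigel/PBS. At about 230 mm³, mice randomized to vehicle, 10 or 30 mg/kg (10 ml/kg) once daily by oral gavage. Body weight and caliper tumor dimensions measured twice weekly; mean±sem.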

Series [9] deals with Ramos. The experiment in a line: Antiproliferative activity against human Ramos cells at 3 to 6 uM after 2 days by CellTiter-Glo assay. The format is functional, cell-based. Put shortly: as §1
(In general: Cellular ATP, detected with luciferase, serves as a proxy for viable cell number.)

Series [10] has as its target T1, Tyrosine-protein phosphatase non-receptor type 11 (Homo sapiens). In words: Allosteric inhibition of SHP2 in human SF268 cells assessed as upregulation of YAP phosphorylation up to 20 uM after 2 hrs by Western blot analysis. The class given is cell-based. In short, it runs like this: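 SF268 cells given DMSO or inhibitor for 2 h. YAP immunoprecipitated and immunoblotted with pY-100 phosphotyrosine antibody, which detects the single YXXP tyrosine Y357.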

The species named for series [11] is Homo sapiens. The experiment in a line: Selectivity ratio of IC50 for TC-PTP (unknown origin) expressed in Escherichia coli BL21(DE3) to IC50 for SHP2 E76A mutant (unknown origin) expressed in Escherichia coli BL21(DE3). Put shortly:
as §3

The target in series [12] is Tyrosine-protein phosphatase non-receptor type 6 (Homo sapiens, UniProt P29350). The experiment in a line: Inhibition of SHP1 (unknown origin) expressed in Escherichia coli BL21(DE3) using DIFMUP as substrate preincubated for 20 mins followed by substrate addition measured after 20 mins by phosphatase assay. Put shortly:
as §2

The target of series [13] is Low molecular weight phosphotyrosine protein phosphatase (Homo sapiens, UniProt P24666). In words: Inhibition of LMW-PTP (unknown origin) expressed in Escherichia coli BL21(DE3) using DIFMUP as substrate preincubated for 20 mins followed by substrate addition measured after 20 mins by phosphatase assay. Put shortly: as §2
The target in series [14] is M-phase inducer phosphatase 1 (Homo sapiens, UniProt P30304). The experiment in a line: Inhibition of CDC25A (unknown origin) expressed in Escherichia coli BL21(DE3) using DIFMUP as substrate preincubated for 20 mins followed by substrate addition measured after 20 mins by phosphatase assay. In short, it runs like this:
as §2

Chain of M-phase inducer phosphatase 1 (P30304 whole entry): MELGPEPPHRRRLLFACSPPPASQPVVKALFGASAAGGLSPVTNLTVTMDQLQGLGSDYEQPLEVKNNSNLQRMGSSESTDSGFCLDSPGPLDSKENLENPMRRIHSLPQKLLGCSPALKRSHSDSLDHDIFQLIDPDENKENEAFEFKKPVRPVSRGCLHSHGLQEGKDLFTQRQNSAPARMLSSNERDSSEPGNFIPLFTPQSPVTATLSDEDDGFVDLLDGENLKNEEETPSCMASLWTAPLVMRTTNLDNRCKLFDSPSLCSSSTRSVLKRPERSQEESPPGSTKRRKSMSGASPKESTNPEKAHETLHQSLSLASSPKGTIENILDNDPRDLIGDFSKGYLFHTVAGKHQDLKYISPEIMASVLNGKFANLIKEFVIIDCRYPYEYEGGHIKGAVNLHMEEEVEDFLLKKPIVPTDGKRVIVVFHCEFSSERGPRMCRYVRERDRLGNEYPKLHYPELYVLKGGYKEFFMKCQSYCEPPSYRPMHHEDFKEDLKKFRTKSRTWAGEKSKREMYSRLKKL
Chain of Low molecular weight phosphotyrosine protein phosphatase (P24666 whole entry): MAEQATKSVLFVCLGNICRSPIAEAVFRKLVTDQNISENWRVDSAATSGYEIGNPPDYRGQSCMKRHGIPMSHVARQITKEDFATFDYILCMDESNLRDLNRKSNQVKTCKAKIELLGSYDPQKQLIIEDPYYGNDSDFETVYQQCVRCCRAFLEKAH
Chain of Dual specificity protein phosphatase 6 (Q16828 whole entry): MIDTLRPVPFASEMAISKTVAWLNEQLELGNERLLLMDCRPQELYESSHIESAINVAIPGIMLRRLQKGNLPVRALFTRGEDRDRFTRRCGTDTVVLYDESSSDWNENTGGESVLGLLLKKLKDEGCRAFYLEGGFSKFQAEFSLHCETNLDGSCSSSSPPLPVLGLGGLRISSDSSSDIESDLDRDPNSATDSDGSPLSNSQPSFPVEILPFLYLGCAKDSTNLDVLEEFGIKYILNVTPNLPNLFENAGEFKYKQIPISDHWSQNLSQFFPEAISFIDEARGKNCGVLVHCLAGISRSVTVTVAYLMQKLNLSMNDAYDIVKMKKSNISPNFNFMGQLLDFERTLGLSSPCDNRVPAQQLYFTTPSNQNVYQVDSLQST
Chain of Tyrosine-protein phosphatase non-receptor type 6 (P29350 whole entry): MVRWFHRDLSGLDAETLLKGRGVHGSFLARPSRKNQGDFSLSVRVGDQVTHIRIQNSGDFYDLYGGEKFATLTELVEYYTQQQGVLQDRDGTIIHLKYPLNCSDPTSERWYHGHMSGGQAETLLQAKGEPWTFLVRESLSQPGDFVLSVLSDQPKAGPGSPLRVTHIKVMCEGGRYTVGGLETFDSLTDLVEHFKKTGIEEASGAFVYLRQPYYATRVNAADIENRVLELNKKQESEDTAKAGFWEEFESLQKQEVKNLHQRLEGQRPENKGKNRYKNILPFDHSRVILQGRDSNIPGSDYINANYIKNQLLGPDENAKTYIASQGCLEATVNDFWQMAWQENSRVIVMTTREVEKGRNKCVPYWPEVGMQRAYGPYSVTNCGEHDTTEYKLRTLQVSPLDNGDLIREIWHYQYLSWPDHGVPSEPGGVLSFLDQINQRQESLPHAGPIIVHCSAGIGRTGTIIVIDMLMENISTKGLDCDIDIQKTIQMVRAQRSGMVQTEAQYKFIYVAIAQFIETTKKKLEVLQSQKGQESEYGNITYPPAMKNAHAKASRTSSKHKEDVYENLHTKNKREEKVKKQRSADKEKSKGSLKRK

As usually defined, the IC50 is the concentration that inhibits the measured activity by half. Lower therefore signals greater potency in that assay. As to `CC1(N)CCN(c2nc(-c3ccc4cc(Br)ccc4c3)cs2)CC1`, the result in [1] and in [9] was Active. Also, the IC50 in series [2] is 0.71 µM; in series [3] it was above 100 µM; in [12], 34.6 µM; in series [13], above 100 µM; in series [14] it was 27.5 µM. The inhibition result in series [4], in series [5], in series [6] and in series [10] was “Active” each time. The values for the Ratio IC50 in series [7] and in series [11] were 48 and above 30, respectively. For the same compound, the Activity result in series [8] is reported as “Non-Toxic”.

The record behind these values is ChEMBL document CHEMBL4028906, “Allosteric Inhibitors of SHP2 with Therapeutic Potential for Cancer Treatment” (J Med Chem, 2017).
